Laboratory results taken from ChEMBL document CHEMBL3525985, “Regiospecificity and stereospecificity of human UDP-glucuronosyltransferases in the glucuronidation of estriol, 16-epiestriol, 17-epiestriol, and 13-epiestradiol” (Drug Metab Dispos, 2013).

Tests used:
Assay type in all cases: ADME
Conditions in all cases: recombinant enzyme
[1] = molecular target: T1, UDP-glucuronosyltransferase 2B7 (Homo sapiens, UniProt P16662); experiment: Drug metabolism assessed as recombinant human C-terminal His-tagged UGT2B7-mediated 16-epiestriol-16-glucuronide formation after 15 to 60 mins by Michaelis-Menten equation analysis in presence of UDPGA
T1 sequence (P16662 whole entry): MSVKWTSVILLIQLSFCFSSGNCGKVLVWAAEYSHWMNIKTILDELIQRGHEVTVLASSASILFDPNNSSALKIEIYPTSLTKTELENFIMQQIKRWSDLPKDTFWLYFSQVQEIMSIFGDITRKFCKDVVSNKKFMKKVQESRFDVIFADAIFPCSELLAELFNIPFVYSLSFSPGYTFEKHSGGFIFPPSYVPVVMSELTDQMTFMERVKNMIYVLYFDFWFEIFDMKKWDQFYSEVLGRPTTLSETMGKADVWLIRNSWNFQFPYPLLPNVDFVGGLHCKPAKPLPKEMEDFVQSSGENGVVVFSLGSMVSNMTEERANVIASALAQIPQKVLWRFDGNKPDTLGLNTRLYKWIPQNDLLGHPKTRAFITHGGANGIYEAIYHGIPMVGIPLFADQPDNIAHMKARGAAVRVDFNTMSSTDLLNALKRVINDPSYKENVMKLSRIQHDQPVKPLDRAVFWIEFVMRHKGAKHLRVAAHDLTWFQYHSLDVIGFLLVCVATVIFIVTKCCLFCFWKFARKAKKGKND
In short: (§1)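 For kinetics, the aglycone ranged from 0.2 to 300 μM in DMSO (10% final) with 5 mM UDPGA, 10 mM MgCl₂ and 50 mM phosphate pH 7.4. Enzyme was UGT-enriched insect cell membranes. Incubation was 15–60 min at 37°C, in triplicate, keeping substrate consumption ≤10%. Products were measured by HPLC and fitted to Michaelis-Menten. Rates were normalized to expression level.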

[2] = molecular target: T2, UDP-glucuronosyltransferase 1A10 (Homo sapiens, UniProt Q9HAW8); experiment: Drug metabolism assessed as recombinant human C-terminal His-tagged UGT1A10-mediated estriol-3-glucuronide formation after 15 to 60 mins by Michaelis-Menten equation analysis in presence of UDPGA; in short: as §1
T2 sequence (Q9HAW8 whole entry): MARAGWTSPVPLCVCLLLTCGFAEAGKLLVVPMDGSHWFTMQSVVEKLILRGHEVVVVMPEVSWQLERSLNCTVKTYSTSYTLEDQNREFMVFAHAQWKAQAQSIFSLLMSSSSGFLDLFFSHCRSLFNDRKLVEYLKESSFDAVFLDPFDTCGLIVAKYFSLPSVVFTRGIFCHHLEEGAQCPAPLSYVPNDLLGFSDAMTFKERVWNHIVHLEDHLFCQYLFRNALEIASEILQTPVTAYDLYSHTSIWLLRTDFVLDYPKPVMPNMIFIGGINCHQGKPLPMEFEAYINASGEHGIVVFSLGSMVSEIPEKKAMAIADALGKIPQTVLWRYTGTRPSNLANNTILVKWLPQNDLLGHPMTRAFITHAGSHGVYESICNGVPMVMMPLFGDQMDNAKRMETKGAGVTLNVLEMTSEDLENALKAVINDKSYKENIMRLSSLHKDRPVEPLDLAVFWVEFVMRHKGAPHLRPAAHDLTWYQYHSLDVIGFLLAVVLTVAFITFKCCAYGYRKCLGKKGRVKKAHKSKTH

[3] = molecular target: T3, UDP-glucuronosyltransferase 2B4 (Homo sapiens, UniProt P06133); experiment: Drug metabolism assessed as recombinant human C-terminal His-tagged UGT2B4-mediated estriol-16-glucuronide formation after 15 to 60 mins by Michaelis-Menten equation analysis in presence of UDPGA
T3 sequence (P06133 whole entry): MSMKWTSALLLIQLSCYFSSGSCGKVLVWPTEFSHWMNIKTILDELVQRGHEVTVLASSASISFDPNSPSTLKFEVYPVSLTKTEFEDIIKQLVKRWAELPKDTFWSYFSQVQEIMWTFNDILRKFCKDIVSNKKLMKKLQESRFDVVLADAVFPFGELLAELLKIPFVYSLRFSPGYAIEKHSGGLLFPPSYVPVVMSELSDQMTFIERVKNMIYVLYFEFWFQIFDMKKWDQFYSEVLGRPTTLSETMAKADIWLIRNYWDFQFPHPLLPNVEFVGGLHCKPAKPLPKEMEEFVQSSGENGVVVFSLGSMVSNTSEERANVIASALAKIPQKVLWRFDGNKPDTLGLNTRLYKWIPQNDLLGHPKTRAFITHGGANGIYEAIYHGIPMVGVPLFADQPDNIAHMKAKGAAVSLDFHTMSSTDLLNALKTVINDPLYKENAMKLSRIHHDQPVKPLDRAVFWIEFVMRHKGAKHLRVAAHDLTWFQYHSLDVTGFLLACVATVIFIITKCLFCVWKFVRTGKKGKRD

[4] = molecular target: T4, UDP-glucuronosyltransferase 1A1 (Homo sapiens, UniProt P22309); experiment: Drug metabolism assessed as recombinant human C-terminal His-tagged UGT1A1-mediated estriol-3-glucuronide formation at 200 uM after 15 to 60 mins by HPLC analysis in presence of UDPGA
T4 sequence (P22309 whole entry): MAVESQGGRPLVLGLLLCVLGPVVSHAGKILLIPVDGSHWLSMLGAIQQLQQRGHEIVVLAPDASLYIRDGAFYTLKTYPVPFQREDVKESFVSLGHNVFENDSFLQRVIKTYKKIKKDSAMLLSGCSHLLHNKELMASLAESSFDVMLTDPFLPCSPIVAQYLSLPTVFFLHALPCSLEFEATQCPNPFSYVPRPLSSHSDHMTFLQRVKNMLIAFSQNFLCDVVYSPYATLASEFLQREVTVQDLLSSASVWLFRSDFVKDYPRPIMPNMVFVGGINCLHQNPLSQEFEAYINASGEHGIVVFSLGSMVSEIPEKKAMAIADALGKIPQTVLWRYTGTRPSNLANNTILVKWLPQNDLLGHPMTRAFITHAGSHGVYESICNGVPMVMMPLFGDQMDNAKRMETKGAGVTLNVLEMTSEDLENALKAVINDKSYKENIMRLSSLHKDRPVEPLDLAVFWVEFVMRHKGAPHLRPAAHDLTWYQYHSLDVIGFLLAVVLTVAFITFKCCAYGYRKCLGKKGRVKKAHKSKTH
In short: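 Screening at a single substrate concentration of 200 μM, in triplicate. The reaction used 5 or 50 µg of UGT-enriched insect cell membranes in 50 mM phosphate pH 7.4 with 10 mM MgCl₂ and 5 mM UDPGA, 10% final DMSO. Incubation was 15–60 min at 37°C. Perchloric acid stopped the reaction and supernatants were analysed by HPLC. Controls lacked UDPGA. Rates were normalized to relative UGT expression level.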

## C[C@]12CC[C@@H]3c4ccc(O)cc4CC[C@H]3[C@@H]1C[C@H](O)[C@@H]2O [EPIESTRIOL]
[1]
  Drug metabolism: 2700 pmol/min/mg

## C[C@]12CC[C@@H]3c4ccc(O)cc4CC[C@H]3[C@@H]1C[C@@H](O)[C@@H]2O [ESTRIOL]
[2]
  Drug metabolism: 840 pmol/min/mg
[3]
  Drug metabolism: 4 pmol/min/mg
[4]
  Drug metabolism: metabolite_detected
